Screening results: PubChem, several laboratories
VLA-4 inh – inhibition in a human VLA-4 binding assay; VLA-4 expressing cells, ligand binding flow cytometry; inhibition, % (about 7 µM as worked out from the volumes in the protocol); P13612; 330,000 tested, 0.2% active; in the data active = inhibition above about 50%
UPR XBP1 act – adaptive UPR (XBP1) activation; CHO-XBP1 luciferase reporter, IRE1-XBP1 UPR activation, luminescence; percent of tunicamycin response, DMSO as zero; activation, % at 20 µM; 330,000 tested, 0.33% active;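 active = versus positive control, 20 µM dose yields 30% or more activation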;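 also: 100% = tunicamycin at 10 µg/mL and 0% = DMSO only wells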
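Test system: CHO-XBP1 luciferase reporter cells | Buffer or medium: Serum-containing F12 medium, 10% FBS | Schedule: 6 h compound exposure at 37 °C, 5% CO2 | Detection: Steady-Glo luciferase glow luminescence, 10 min after reagent addition | Read-out basis: Activation, % of tunicamycin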
CHOP inhibitor – inhibitors of CHOP induction in ER stress response. 220,000 tested, 3.8% active. CHO-K1 CHOP-promoter luciferase, tunicamycin-induced, 15-18 h. inhibition, % at 10 µM;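 active = compounds that reduced the stress-induced luciferase reporter signal by more than about 70% of percent inhibition, limit read from the data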;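 also: 0% = tunicamycin plus vehicle and 100% = wells without tunicamycin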
B2AR ag – agonists of human beta-2 adrenergic receptor inducing internalization; P07550; Am2.2-beta2AR cells, FAP receptor internalization, flow cytometry; response, % (test concentration not listed); 340,000 tested, 0.43% active;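 active = response above a set limit, near 3 SD of response in nonfluorescent compounds, cut at about 42% in these data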
Target sequence (P07550 whole entry, looked up): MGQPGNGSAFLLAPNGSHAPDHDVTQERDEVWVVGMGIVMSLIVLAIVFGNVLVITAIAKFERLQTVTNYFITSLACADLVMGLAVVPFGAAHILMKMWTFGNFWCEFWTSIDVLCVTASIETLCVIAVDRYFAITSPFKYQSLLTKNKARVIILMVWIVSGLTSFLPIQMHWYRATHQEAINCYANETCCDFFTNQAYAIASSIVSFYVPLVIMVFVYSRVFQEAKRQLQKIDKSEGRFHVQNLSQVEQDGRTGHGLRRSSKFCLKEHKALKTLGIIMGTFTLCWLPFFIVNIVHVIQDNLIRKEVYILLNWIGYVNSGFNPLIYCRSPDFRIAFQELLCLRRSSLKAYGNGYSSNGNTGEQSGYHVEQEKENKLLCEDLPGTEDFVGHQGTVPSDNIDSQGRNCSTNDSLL
UPR CHOP act – apoptotic UPR (CHOP) activation | CHO-CHOP luciferase reporter, luminescence; percent of tunicamycin response over DMSO baseline | activation, % at 10 µM | 330,000 tested, 0.34% active | AID 449763;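 active = at 10 µM dose, activation of 40% or more, normalized to positive control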;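 also: 100% = tunicamycin at 10 µg/mL and 0% = DMSO alone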
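assay system = CHO CHOP reporter cells | amount = 500 CHO-CHOP cells per well | buffer or medium = F12 with 10% FBS | incubation = 16-18 h cell attachment, then 6 h compound exposure, 37 °C | detection = luminescence read with Steady-Glo | read-out = percent activation relative to tunicamycin control | controls = tunicamycin high control, DMSO low control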
* hit, by the source's call; nt = no result given. The entries come from a sample that favours hits as a whole.

SMILES | VLA-4 inh | UPR XBP1 act | CHOP inhibitor | B2AR ag | UPR CHOP act
O=C1Nc2ccccc2/C1=C/c1ccccc1F | 2 | 7 | nt | 11 | 5
CCOc1ccc(-c2nnc3ccc(SCC(=O)Nc4nc5ccc(C)cc5s4)nn23)cc1 | -18 | -1 | 16 | -12 | 0
CN(CC(=O)NC(=O)NCc1ccccc1)CC(=O)Nc1ccc(Cl)c(Cl)c1 | -7 | -6 | nt | -3 | -1
CCOc1ncccc1C(=O)NNC(=O)c1ccc(NS(=O)(=O)c2cccs2)cc1 | 7 | -1 | nt | 1 | 0
Cc1cc(Nc2ccc(Br)cc2)nc(-c2ccccc2O)n1 | 4 | -1 | nt | -6 | 1
CCc1nc(N2CCCCC2)c2oc3ccccc3c2n1 | 1 | -1 | 89* | -13 | 0
O=C(Nc1ccc2nn(-c3ccccc3)nc2c1)c1ccc2c(c1)OCCO2 | 15 | -2 | 9 | -7 | 4
CCn1c(=O)c([N+](=O)[O-])c(Cl)c2ccccc21 | 40 | -6 | 108* | 77* | -10
CN(C)c1ncc(S(=O)(=O)c2ccc(Cl)cc2)c(-c2ccccc2)n1 | 1 | -1 | 21 | -2 | 0
Cc1nn(-c2ccccc2)c(C)c1/C=N/NC(=O)c1cc(-c2ccccc2)n[nH]1 | 7 | 14 | 1 | 68* | -1
NC(=O)c1nn(-c2ccccc2)nc1NC(=O)Cn1nnc(-c2ccccc2)n1 | 1 | 0 | 72* | 6 | 3
Cc1cc(=O)oc2c(C)c(OC(C)C(=O)Nc3ccc(N4CCC(C)CC4)cc3)ccc12 (centres undefined) | 5 | -2 | nt | 83* | -1
COC(=O)c1sccc1NC(=O)CC1NCCNC1=O (centres undefined) | 3 | 2 | -3 | -4 | -3
COCCn1c(=NC(=O)c2ccc(S(=O)(=O)N3CCc4ccccc4C3)cc2)sc2cc(S(N)(=O)=O)ccc21 | 4 | -1 | 23 | 0 | 2
CCOc1cc(/C=C(/C#N)c2nc3ccccc3[nH]2)ccc1Oc1ccc([N+](=O)[O-])cn1 | -17 | 0 | 66 | -21 | 10
CCOC(=O)c1cc2c(ccn2C)n1CC(=O)N1CCC(Cc2ccccc2)CC1 | 9 | 1 | 71* | -4 | -2
O=C(O)CCC/C=C\C[C@@H]1[C@@H](/C=C/[C@H](O)C2Cc3ccccc3C2)[C@@H](F)C[C@@H]1O | nt | nt | -21 | nt | nt
CSc1ccccc1NC(=O)CN(C)CC(=O)NCC(=O)Nc1ccc(F)cc1 | 22 | -2 | nt | -5 | 0
Cc1ccc(OCC(=O)Nc2nnc(S(=O)(=O)N3CCC(C)CC3)s2)cc1 | 9 | -4 | nt | 8 | -3
O=C(N/N=C/c1ccc(OC(=O)c2ccc3c(c2)OCO3)cc1)c1cncc(Br)c1 | 0 | 0 | -6 | 52* | 2
COc1ccc(CNC(=O)N2CCN(C(=O)c3ccccc3)CC2)cc1 | nt | 5 | nt | -7 | 2
O=C(Nc1ccc(F)cc1F)NC1CCCCCCC1 | -5 | 4 | nt | -10 | 5
Cc1ccccc1NCC(=O)c1ccc(Br)cc1 | 6 | -2 | 70* | 8 | 2
Cc1sc2ncnc(SCC(=O)NC(C)(C)C)c2c1C | 10 | 2 | 54 | -3 | 1
S=c1[nH]ccc2ccccc12 | nt | nt | nt | 4 | nt
SMILES | VLA-4 inh | UPR XBP1 act | CHOP inhibitor | B2AR ag | UPR CHOP act
Brc1ccc2[nH]c3c(N4CCc5ccccc5C4)ncnc3c2c1 | 4 | 2 | 64 | nt | 7
O=C(CSc1cccc(C(F)(F)F)c1)NC(=O)NCc1ccco1 | 0 | -2 | 82* | -7 | 0
O=C(Nc1ccc(C(=O)N2CCCC2)cc1)c1ccc(F)cc1Cl | 18 | -4 | nt | 2 | 0
CN(C)c1nc(F)c(F)c(S(=O)(=O)c2ccccc2)c1F | 6 | -5 | nt | 0 | 0
O=C(C=P(c1ccccc1)(c1ccccc1)c1ccccc1)c1ccccc1-c1ccccc1C(=O)C=P(c1ccccc1)(c1ccccc1)c1ccccc1 | nt | nt | nt | 104* | nt
Cc1[nH]c(C)c(S(=O)(=O)N2CCN(c3cccc(Cl)c3)CC2)c1C(=O)N1CCCCC1 | -1 | -3 | nt | 1 | 0
Cc1cc(C)c2nc(Cl)c(CN(Cc3ccco3)C(=O)Nc3ccccc3C)cc2c1 | 14 | 10 | 24 | 42* | -1
CC1=NNC(=O)/C1=C\c1cn(-c2ccccc2)nc1-c1cccs1 | 22 | -9 | 110* | 106* | -9
Cc1nc2ccccc2c(=O)n1NC(=O)c1ccccc1Br | 4 | 2 | nt | 2 | -2
CCOc1ccccc1NC(=O)COC(=O)c1nc2nccc(C)n2n1 | 10 | 2 | nt | 5 | 0
Cc1cc(C)n(NC(=S)NC2CCCC2)c(=O)c1C#N | 10 | -4 | 7 | 1 | -1
CCOC(=O)N1CCN(c2nc(C)cc(C(F)(F)F)n2)CC1 | 0 | 4 | 71* | -1 | -1
Cc1ccc(-n2c(N)c(C(=O)Nc3c(C)n(C)n(-c4ccccc4)c3=O)c3nc4ccccc4nc32)cc1C | 0 | 0 | 91* | nt | 8
Cc1ccc(/C=N/Nc2nc(Cl)c(Cl)cc2Cl)s1 | -4 | 7 | 83* | 2 | 4
O=C(Cc1c(Cl)cccc1Cl)NCCc1ccc(Cl)cc1 | 25 | -3 | 75* | 1 | 2
CCNc1ccc(Br)cc(C(=O)/C=C/c2ccc(Cl)cc2Cl)c1=O | -187 | 0 | 76* | -97 | 10
COc1ccc(/C=C/c2nc(-c3ccccc3O)n[nH]2)cc1 | 0 | 3 | 79* | -8 | 6
COc1ccc(CN(C(=O)COc2ccccc2)c2ccccc2C(=O)O)cc1 | 4 | -1 | 6 | 3 | -2
CC(=NCCc1c(C)[nH]c2ccc(C)cc12)C1=C(O)CC(c2ccccc2)CC1=O (centres undefined) | 0 | -1 | 56 | -2 | 2
COc1ccc(CCNc2ncnc3sccc23)cc1OC | 11 | -2 | 70* | 10 | 3
CCCn1cnc2c(c1=O)c1nc3ccccc3nc1n2CCc1ccccc1 | 11 | -2 | 73* | -13 | -1
Cn1c(=O)c2c(SCc3ccccn3)nc(CC(C)(C)C)nc2n(C)c1=O | 4 | 4 | 74* | -12 | 1
CCCN1C(=O)/C(=C/c2c(NCCCOCC)nc3c(C)cccn3c2=O)SC1=S | nt | nt | 76* | -426 | nt
Clc1ccc(C(Cn2ccnc2)OCc2c(Cl)cccc2Cl)c(Cl)c1 (centres undefined) | 19 | -6 | nt | -5 | 1
Cc1cccc(N2CCN(C(=O)c3cc4c(=O)n(C)c5ccccc5c4n3C)CC2)c1C | 3 | 0 | 79* | 9 | 2
O=c1[nH]c(NCc2ccccc2)nc2c1CCC2 | -8 | 0 | 10 | -7 | 0
N#C/C(=C(/O)COC(=O)CSc1ccc(Cl)cc1)c1nc2ccccc2[nH]1 | -20 | -3 | 82* | 20 | -1
Cc1ccc(C2=Nc3ccccc3N=C(C(Cl)Cl)C2)cc1 | 12 | -6 | 84* | 0 | -4
